From ChEMBL document CHEMBL1821569, “Synthesis of novel 1,2,5-trisubstituted benzimidazoles as potential antitumor agents” (2011)

Experiments:
Type in all cases: functional
SNB-75 = assay: Antitumor activity against human SNB75 cells after 48 hrs by SRB assay; settings: SNB-75, 48 h; for CC50: read-out: LC50 (the source's name)
Summary of the method: (§1)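 NCI 60-cell-line secondary screen. Cells were exposed continuously to drug for 48 h at five concentration levels (100, 10, 1.0, 0.1 and 0.01). Growth was estimated by sulforhodamine B protein staining. GI50 is the concentration giving a 50% reduction in net protein increase versus untreated control cells over the incubation. TGI (total growth inhibition) and LC50 (50% cell kill) were also derived.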

MDA-MB-231 = assay: Antitumor activity against human MDA-MB-231 cells after 48 hrs by SRB assay; settings: MDA-MB-231, 48 h; for CC50: read-out: LC50 (the source's name); summary of the method: as §1
EKVX = assay: Antitumor activity against human EKVX cells after 48 hrs by SRB assay; summary of the method: as §1
HCT-15 = assay: Antitumor activity against human HCT15 cells after 48 hrs by SRB assay; settings: HCT-15, 48 h; summary of the method: as §1
MDA-MB-468 = assay: Antitumor activity against human MDA-MB-468 cells after 48 hrs by SRB assay; settings: MDA-MB-468, 48 h; for CC50: read-out: LC50 (the source's name); summary of the method: as §1
MCF7 = assay: Antitumor activity against human MCF7 cells after 48 hrs by SRB assay; settings: MCF7, 48 h; for CC50: read-out: LC50 (the source's name); summary of the method: as §1
K562 = assay: Antitumor activity against human K562 cells after 48 hrs by SRB assay; settings: K562, 48 h; for CC50: read-out: LC50 (the source's name); summary of the method: as §1
M14 = assay: Antitumor activity against human M14 cells after 48 hrs by SRB assay; settings: M14, 48 h; for CC50: read-out: LC50 (the source's name); summary of the method: as §1
[1] = Antitumor activity against human Hs 578T cells after 48 hrs by SRB assay; settings: for CC50: read-out: LC50 (the source's name); summary of the method: as §1
NCI-H460 = assay: Antitumor activity against human NCI-H460 cells after 48 hrs by SRB assay; settings: NCI-H460, 48 h; for CC50: read-out: LC50 (the source's name); summary of the method: as §1
IGROV-1 = assay: Antitumor activity against human IGROV1 cells after 48 hrs by SRB assay; settings: IGROV-1, 48 h; for CC50: read-out: LC50 (the source's name); summary of the method: as §1
786-0 = assay: Antitumor activity against human 786-0 cells after 48 hrs by SRB assay; settings: 786-0, 48 h; for CC50: read-out: LC50 (the source's name); summary of the method: as §1
T47D = assay: Antitumor activity against human T47D cells after 48 hrs by SRB assay; settings: for CC50: read-out: LC50 (the source's name)
Summary of the method: (§2)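 NCI 60-cell-line secondary screen. Continuous 48 h exposure at five concentration levels. Cell growth estimated by sulforhodamine B protein staining. GI50 taken as the concentration giving 50% reduction in net protein increase relative to untreated control cells over the incubation. TGI (total growth inhibition) and LC50 (50% cell kill) were also derived.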

RPMI-8226 = assay: Antitumor activity against human RPMI8226 cells after 48 hrs by SRB assay; settings: RPMI-8226, 48 h; for CC50: read-out: LC50 (the source's name); summary of the method: as §1
SW-620 = assay: Antitumor activity against human SW620 cells after 48 hrs by SRB assay; settings: SW-620, 48 h; for CC50: read-out: LC50 (the source's name); summary of the method: as §2
NCI-H226 = assay: Antitumor activity against human NCI-H226 cells after 48 hrs by SRB assay; settings: NCI-H226, 48 h; summary of the method: as §1
HOP-92 = assay: Antitumor activity against human HOP92 cells after 48 hrs by SRB assay; settings: HOP-92, 48 h; summary of the method: as §1
OVCAR-5 = assay: Antitumor activity against human OVCAR5 cells after 48 hrs by SRB assay; settings: OVCAR-5, 48 h; for CC50: read-out: LC50 (the source's name); summary of the method: as §1
NCI/ADR-RES = assay: Antitumor activity against human NCI/ADR-RES cells after 48 hrs by SRB assay; settings: for CC50: read-out: LC50 (the source's name); summary of the method: as §1
ACHN = assay: Antitumor activity against human ACHN cells after 48 hrs by SRB assay; settings: for CC50: read-out: LC50 (the source's name); summary of the method: as §1
Malme-3M = assay: Antitumor activity against human MALME-3M cells after 48 hrs by SRB assay; settings: for CC50: read-out: LC50 (the source's name); summary of the method: as §1
MOLT-4 = assay: Antitumor activity against human MOLT4 cells after 48 hrs by SRB assay; settings: MOLT-4, 48 h; summary of the method: as §1
CAKI-1 = assay: Antitumor activity against human Caki1 cells after 48 hrs by SRB assay; settings: CAKI-1, 48 h; for CC50: read-out: LC50 (the source's name); summary of the method: as §1
A549 = assay: Antitumor activity against human A549 cells after 48 hrs by SRB assay; settings: A549, 48 h; for CC50: read-out: LC50 (the source's name); summary of the method: as §1
PC-3 = assay: Antitumor activity against human PC3 cells after 48 hrs by SRB assay; settings: PC-3, 48 h; for CC50: read-out: LC50 (the source's name); summary of the method: as §1
UACC-62 = assay: Antitumor activity against human UACC62 cells after 48 hrs by SRB assay; settings: UACC-62, 48 h; for CC50: read-out: LC50 (the source's name); summary of the method: as §2
NCI-H322M = assay: Antitumor activity against human NCI-H322M cells after 48 hrs by SRB assay; summary of the method: as §1
SK-MEL-5 = assay: Antitumor activity against human SK-MEL-5 cells after 48 hrs by SRB assay; settings: SK-MEL-5, 48 h; for CC50: read-out: LC50 (the source's name); summary of the method: as §1
NCI-H522 = assay: Antitumor activity against human NCI-H522 cells after 48 hrs by SRB assay; settings: NCI-H522, 48 h; summary of the method: as §1
SR = assay: Antitumor activity against human SR cells after 48 hrs by SRB assay; settings: for CC50: read-out: LC50 (the source's name); summary of the method: as §2
TK-10 = assay: Antitumor activity against human TK10 cells after 48 hrs by SRB assay; settings: TK-10, 48 h; for CC50: read-out: LC50 (the source's name); summary of the method: as §2

## COC(=O)c1ccc2c(c1)nc(-c1ccc(Cl)cc1)n2-c1cc(C(C)(C)C)[nH]n1
SNB-75
  GI50: 2.14 µM
  TGI: 12.6 µM
  CC50: > 100 µM
MDA-MB-231
  GI50: 4.62 µM
  TGI: 27 µM
  CC50: > 100 µM
EKVX
  GI50: 3.06 µM
  LC50 (50% cell kill): > 100 µM
  TGI: > 100 µM
HCT-15
  GI50: 4.36 µM
  LC50 (50% cell kill): > 100 µM
  TGI: > 100 µM
MDA-MB-468
  GI50: 2.4 µM
  TGI: 7.98 µM
  CC50: > 100 µM
MCF7
  GI50: 2.79 µM
  TGI: 12.3 µM
  CC50: > 100 µM
K562
  GI50: 4.2 µM
  TGI: > 100 µM
  CC50: > 100 µM
M14
  GI50: 2.9 µM
  TGI: 8.22 µM
  CC50: 0.758 µM
[1]
  GI50: 1.72 µM
  TGI: 7.86 µM
  CC50: > 100 µM
NCI-H460
  GI50: 2.95 µM
  TGI: 8.81 µM
  CC50: > 100 µM
IGROV-1
  GI50: 3.64 µM
  TGI: 25 µM
  CC50: > 100 µM
786-0
  GI50: 3.62 µM
  TGI: 32 µM
  CC50: > 100 µM
T47D
  GI50: 3.64 µM
  TGI: > 100 µM
  CC50: > 100 µM
RPMI-8226
  GI50: 3.93 µM
  TGI: 19 µM
  CC50: > 100 µM
SW-620
  GI50: 3.24 µM
  TGI: > 100 µM
  CC50: > 100 µM
NCI-H226
  GI50: 4.09 µM
  LC50 (50% cell kill): > 100 µM
  TGI: 44 µM
HOP-92
  GI50: 1.15 µM
  TGI: 8.02 µM
HOP-92; read-out: LC50 (the source's name)
  CC50: > 100 µM
OVCAR-5
  GI50: 12.9 µM
  TGI: 60.1 µM
  CC50: > 100 µM
NCI/ADR-RES
  GI50: 2.72 µM
  TGI: 7.35 µM
  CC50: > 100 µM
ACHN
  GI50: 3 µM
  TGI: 9.34 µM
  CC50: > 100 µM
Malme-3M
  GI50: 3.25 µM
  TGI: 15.6 µM
  CC50: > 100 µM
MOLT-4
  GI50: 5.48 µM
  LC50 (50% net cell kill): > 100 µM
  TGI: > 100 µM
CAKI-1
  GI50: 2.25 µM
  TGI: 12.8 µM
  CC50: > 100 µM
A549
  GI50: 4.03 µM
  TGI: 94.5 µM
  CC50: > 100 µM
PC-3
  GI50: 2.93 µM
  TGI: 15.7 µM
  CC50: > 100 µM
UACC-62
  GI50: 2.01 µM
  TGI: 7.78 µM
  CC50: 0.463 µM
NCI-H322M
  GI50: 10.4 µM
  LC50 (50% cell kill): > 100 µM
  TGI: 86.4 µM
SK-MEL-5
  GI50: 2.02 µM
  TGI: 5.1 µM
  CC50: 0.186 µM
NCI-H522
  GI50: 3.21 µM
  LC50 (50% cell kill): > 100 µM
  TGI: 20.3 µM
SR
  GI50: 3.23 µM
  TGI: > 100 µM
  CC50: > 100 µM
TK-10
  GI50: 6.94 µM
  TGI: > 100 µM
  CC50: > 100 µM

## COC(=O)c1ccc2c(c1)nc(-c1cc3ccccc3[nH]c1=O)n2-c1cc(C(C)(C)C)[nH]n1
SNB-75
  GI50: 5.42 µM
  TGI: 41.5 µM
  CC50: > 100 µM
MDA-MB-231
  GI50: 4.13 µM
  TGI: > 100 µM
  CC50: > 100 µM
EKVX
  GI50: 5.8 µM
  LC50 (50% cell kill): > 100 µM
  TGI: > 100 µM
HCT-15
  LC50 (50% cell kill): > 100 µM
  TGI: > 100 µM
MDA-MB-468
  GI50: 20.5 µM
  TGI: > 100 µM
  CC50: > 100 µM
MCF7
  GI50: > 100 µM
  TGI: > 100 µM
  CC50: > 100 µM
K562
  GI50: 1.73 µM
  TGI: > 100 µM
  CC50: > 100 µM
M14
  TGI: > 100 µM
  CC50: > 100 µM
[1]
  GI50: 0.619 µM
  TGI: 34.1 µM
  CC50: > 100 µM
NCI-H460
  GI50: 0.63 µM
  TGI: > 100 µM
  CC50: > 100 µM
IGROV-1
  GI50: 0.965 µM
  TGI: > 100 µM
  CC50: > 100 µM
786-0
  GI50: 5.81 µM
  TGI: > 100 µM
  CC50: > 100 µM
T47D
  GI50: > 100 µM
  TGI: > 100 µM
  CC50: > 100 µM
RPMI-8226
  GI50: 0.167 µM
  TGI: 0.987 µM
  CC50: > 100 µM
SW-620
  TGI: > 100 µM
  CC50: > 100 µM
NCI-H226
  GI50: 7 µM
  LC50 (50% cell kill): > 100 µM
  TGI: > 100 µM
OVCAR-5
  TGI: > 100 µM
  CC50: > 100 µM
NCI/ADR-RES
  GI50: 5.29 µM
  TGI: > 100 µM
  CC50: > 100 µM
ACHN
  GI50: > 100 µM
  TGI: > 100 µM
  CC50: > 100 µM
Malme-3M
  GI50: 2.63 µM
  TGI: > 100 µM
  CC50: > 100 µM
MOLT-4
  GI50: 0.445 µM
  LC50 (50% net cell kill): > 100 µM
  TGI: > 100 µM
CAKI-1
  GI50: 0.476 µM
  TGI: 90.5 µM
  CC50: > 100 µM
A549
  GI50: > 100 µM
  TGI: > 100 µM
  CC50: > 100 µM
PC-3
  GI50: 2.27 µM
  TGI: > 100 µM
  CC50: > 100 µM
UACC-62
  TGI: > 100 µM
  CC50: > 100 µM
NCI-H322M
  GI50: 0.929 µM
  LC50 (50% cell kill): > 100 µM
  TGI: > 100 µM
SK-MEL-5
  GI50: 2.3 µM
  TGI: > 100 µM
  CC50: > 100 µM
NCI-H522
  GI50: 0.928 µM
  LC50 (50% cell kill): > 100 µM
  TGI: > 100 µM
SR
  GI50: 10 µM
  TGI: > 100 µM
  CC50: > 100 µM
TK-10
  GI50: 16.9 µM
  TGI: 55.8 µM
  CC50: > 100 µM
